Source: PubChem (several laboratories)
Cav32 inh = inhibitors of human Cav3.2 T-type calcium channel | O95180 | Cav3.2-expressing cells, Fluo-4 calcium fluorescence FDSS; stronger effect = lower value | B-score at 10 µM | 100,000 tested, 4% active;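 active = single-dose well whose peak fluorescence ratio is a statistical outlier from its plate by either plate-standardised score or position-corrected B-score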
Measles CPE = protection of cells from measles virus; Measles virus-infected cells, CPE protection, absorbance; protection (pct of control), % at 4 µM; 140,000 tested, 1.5% active; AID 841; in the data active = protection mostly above about 24%, no sharp cut-off; inactive = mostly below about 26%
Pyk2 oligo antag = Pyk2 (human) oligomerization antagonism | 99,000 tested, 0.83% active | z-score (the deposit names both 25 µM and 10 µM) | Q14289 | Q293 cells, Pyk2 FERM NanoBiT luminescence; stronger effect = lower value | AID 1347419;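 active = Z-score of -3 or lower, scaled per plate to the spread of control and sample wells; inactive = z-score above -3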;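 note: negative z-score means lost luminescence so less FERM oligomerization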
Target sequence (Q14289 whole entry, looked up): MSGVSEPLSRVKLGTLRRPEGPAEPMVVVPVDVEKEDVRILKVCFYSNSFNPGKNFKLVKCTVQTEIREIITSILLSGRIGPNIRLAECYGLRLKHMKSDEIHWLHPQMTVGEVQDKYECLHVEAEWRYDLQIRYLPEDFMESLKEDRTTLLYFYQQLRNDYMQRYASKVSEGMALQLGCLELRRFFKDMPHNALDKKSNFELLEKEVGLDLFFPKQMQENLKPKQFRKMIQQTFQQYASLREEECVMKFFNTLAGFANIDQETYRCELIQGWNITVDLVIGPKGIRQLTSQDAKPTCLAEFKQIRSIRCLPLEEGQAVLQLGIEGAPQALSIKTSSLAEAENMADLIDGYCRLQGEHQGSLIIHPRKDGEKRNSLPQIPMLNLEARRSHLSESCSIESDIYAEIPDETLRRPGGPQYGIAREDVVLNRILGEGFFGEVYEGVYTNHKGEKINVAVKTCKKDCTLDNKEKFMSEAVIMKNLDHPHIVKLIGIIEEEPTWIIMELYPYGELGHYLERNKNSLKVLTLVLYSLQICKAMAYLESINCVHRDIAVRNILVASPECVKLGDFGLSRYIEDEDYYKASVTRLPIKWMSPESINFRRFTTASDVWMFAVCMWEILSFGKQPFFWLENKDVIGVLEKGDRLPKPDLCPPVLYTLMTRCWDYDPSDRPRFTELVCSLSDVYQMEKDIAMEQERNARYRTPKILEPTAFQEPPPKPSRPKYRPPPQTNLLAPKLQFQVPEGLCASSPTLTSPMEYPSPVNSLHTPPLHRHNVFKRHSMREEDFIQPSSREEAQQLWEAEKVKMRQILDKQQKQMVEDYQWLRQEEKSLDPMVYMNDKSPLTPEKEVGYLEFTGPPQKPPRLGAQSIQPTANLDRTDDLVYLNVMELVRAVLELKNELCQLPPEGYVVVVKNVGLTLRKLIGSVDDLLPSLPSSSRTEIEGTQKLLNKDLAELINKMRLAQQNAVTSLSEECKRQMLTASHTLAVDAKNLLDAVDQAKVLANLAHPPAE
DAT uptake mod = human DAT dopamine uptake with cocaine, either direction. LLC-PK1 hDAT cells, [14C]-dopamine uptake with cocaine IC80; actives deviate in either direction. B-score at 10 µM. 110,000 tested, 1.3% active;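 active = Z score or B-score, a plate-position-corrected score, falls beyond the plate's 99.7% confidence bounds, in either direction; inactive = both scores lie inside the 99.7% bounds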;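 note: scored against the spread of the other compound wells on the same plate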
Phagocyt inh = blocks phagocytosis by macrophages; inhibition, % at 5 µM; AID 1029; J774A.1 macrophage IgG-bead phagocytosis, imaging; 110,000 tested, 0.07% active;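 active = inhibition above the mean of the plate negative controls plus 5 SD, cut at about 13% in these data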;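 note: phagocytic index as fraction of beads internalized from green versus red external bead signal; plate controls were DMSO negative control for no effect and cytochalasin-D positive control for full effect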
Rev-RRE block = HIV Rev-RRE protein-RNA interaction inhibition; P05866; Rev peptide-RRE RNA binding, FRET; inhibition, % at 8 µM; 97,000 tested, 0.79% active;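 active = inhibition above the screen-wide mean plus 3 SD, cut at about 35% in these data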;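 note: 0% = median DMSO wells and 100% = median Neomycin B control wells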
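assay system = Cy5-tagged RRE RNA duplex with fluorescein-tagged Rev peptide | incubation = 5 + 15 min at 25 °C | also added = labelled Rev peptide | measure = % inhibition of FRET ratio versus controls | benchmarks = DMSO wells as 0% and neomycin B wells as 100% inhibition | measured by = FRET fluorescence readout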
* marks the source's active call; other numbers are inactive results; / = no result given; [ ] = dose if it differs, or a comment. An excerpt weighted towards active compounds, which were near 5.9% of everything screened.

SMILES	Cav32 inh	Measles CPE	Pyk2 oligo antag	DAT uptake mod	Phagocyt inh	Rev-RRE block
CCCCCCCCNC(=O)c1cccnc1SCC(=O)Nc1ccccc1OC	/	1.7	/	/	1.0	/
Cc1ccccc1-c1nc(CN2CCC(C(=O)NCc3cccnc3)CC2)c(C)o1	2.18	1.9	0.58	0.0304	0.1	6.5
Cc1cccc(S(=O)(=O)NC(Cc2c[nH]c3ccccc23)C(=O)O)c1 (stereo not given)	/	22.1	/	/	-10.3	/
COc1cc(OC)c(C2SCCS2)c(OC)c1	/	33.1*	/	/	-2.1	/
Cc1ccc(-c2nc3ccc(C(=O)O)cc3nc2-c2ccc(C)cc2)cc1	-1.66	1.6	-3.28*	0.594	/	1.0
Cc1ccc2nc3sc(C(=O)N4CCCc5ccccc54)c(N)c3cc2c1	/	4.1	-0.38	-0.301	-0.3	48.6*
CCOC(=O)C(=O)/C(C#N)=C/Nc1ccccc1	0.0453	1.5	0.38	0.295	-1.0	9.4
C/C(=N\Nc1nc(-c2cc(C)ccc2C)cs1)c1cc2c(ccc3ccccc32)oc1=O	/	8.8	/	/	-6.7	/
O=C(c1ccc2c(c1)OCCO2)C1CCN(C(=O)c2ccc(F)c(F)c2)CC1	-3.87*	/	-0.91	-0.888	-1.1	5.9
CCNS(=O)(=O)c1ccc2c3c(cccc13)C(=O)N2	1.63	2.7	0.21	-0.0905	/	1.6
COc1ccc(C(=O)c2sc3nc(-c4ccccc4)ccc3c2N)cc1OC	0.0399	7.1	1.32	-1.33	0.0	96.6*[fluorescence artefact?]
COc1ccccc1-c1cc(C(=O)N/N=C/C=C/c2ccccc2[N+](=O)[O-])c2ccccc2n1	-4.07*	26.3	-0.95	1.19	-1.8	5.6
Cc1csc(SCC(=O)Nc2nc(-c3ccccc3)cs2)n1	-5.98*	4.5	0.69	0.321	0.4	9.0
N#CCC1c2ccccc2CCN1C(=O)Nc1ccc(Cl)cc1 (stereo not given)	-2.68	16.0	-1.76	-3.17*	-0.8	3.4
CN(C)CC(C)(C)CNS(=O)(=O)c1cccc(Cl)c1Cl	1.31	4.6	0.89	0.0414	-1.0	2.2
Cc1ccccc1N=Nc1c(C)[nH]n(C(N)=S)c1=O	/	2.6	-0.5	/	-1.7	/
CCOC(=O)c1c(/N=C/C2=C(O)CC(C)(C)CC2=O)sc(C)c1C	/	52.0*	/	/	/	/
O=C(CSc1nnc(-c2ccncc2)n1-c1ccc(F)cc1)NNC(=O)c1cccc(O)c1	/	6.3	/	/	-10.0	/
Cc1cc(C(=O)CSc2nc3ccccc3o2)c(C)n1CC1CCCO1 (stereo not given)	-0.578	6.2	0.31	-0.305	-0.6	1.9
CCN1C(=O)c2cccc3c(NC(=O)c4ccc(OC)c(OC)c4)ccc1c23	-0.582	17.6	/	-0.13	-0.2	20.9
CCOc1ccc(-n2cc(-c3ccccc3)c3c(SC(C)C(=O)OC)ncnc32)cc1 (stereo not given)	/	19.2*	/	/	-2.3	/
COc1ccc(/C=C2/N=C(SCC(=O)Nc3cc(C)on3)N(c3ccccc3)C2=O)cc1	/	11.4	/	/	-8.8	/
O=C(Nc1ccccc1)Nc1ccc(Cl)c([N+](=O)[O-])c1	/	1.9	/	/	-5.4	/
COc1ccc(C(=O)OCCNC(=O)c2ccncc2)cc1OC	/	8.0	1.37	/	-16.9	/
CCOc1ccc(-c2[nH]ncc2Oc2ccccc2OC)c(O)c1	-0.455	11.6	-3.02*	-0.00751	-1.4	7.2
SMILES	Cav32 inh	Measles CPE	Pyk2 oligo antag	DAT uptake mod	Phagocyt inh	Rev-RRE block
Cc1ccc(NC(=O)c2scc3c2CCCC3)cc1	/	20.4	/	/	/	/
COc1ccc(Cn2c(=O)sc3ccccc32)cc1	-1.49	15.1	-1.86	-0.0949	-1.9	9.9
COC(=O)C1=C(C(=O)OC)[C@@H]2Nc3ccccc3[C@@]23C[C@@H](C(=O)OC)N(C(=O)CC(C)C)C3=N1	0.103	/	/	-0.201	/	/
COC(=O)c1c(NC(=O)c2ccco2)sc(C(=O)N(C)C)c1C	-0.785	8.6	-0.43	-0.0517	/	6.2
Cc1c(C(=O)Nc2ccccc2)sc2nc[nH]c(=O)c12	/	13.4	/	/	-10.1	/
Cc1cc(CSc2ccccc2)ccc1NC(=O)c1ccc(Cl)c([N+](=O)[O-])c1	0.0147	7.5	0.1	-0.0605	1.1	7.2
CCCCCCOC(=O)C(C#N)c1nc2ccccc2nc1N1CCN(C)CC1 (stereo not given)	-0.673	10.7	-1.26	0.912	0.9	24.4
Cc1cccc(-n2nnc(C(=O)Nc3ccc(F)cc3)c2N)c1	0.0537	4.6	-0.6	1.12	1.0	2.6
CCn1cc(/C=N\NC(=O)c2ccc3c(c2)c(C)c(C)n3Cc2ccccc2)c(C)n1	-6.59*	4.1	-0.31	0.656	0.3	4.1
N#Cc1c(/N=C/c2ccco2)oc(-c2ccccc2)c1-c1ccccc1	/	7.8	/	/	-0.8	8.7
CCn1c(SCc2ccc(C)cc2)nnc1C1CCN(S(=O)(=O)c2ccc(OC)cc2)CC1	-4.77*	20.5	0.93	1.11	/	-0.3
O=c1oc2ccccc2cc1N1CCOCC1	/	26.8	/	/	0.9	/
Cc1ccc(-c2nn(-c3ccccc3)cc2/C=N/NC(=O)CSc2nnc(C)n2-c2ccccc2)cc1	-4.47*	3.0	-1.57	-0.239	0.6	-6.5
COc1cc(OC)cc(-c2nnc(Nc3nc4c(F)cccc4s3)o2)c1	0.00434	12.9	-0.5	1.49	0.3	6.8
Cc1nc([N+](=O)[O-])c(Br)n1CC(=O)c1ccc(Br)cc1	0.864	30.4	-1.02	-0.188	/	5.4
Cc1ccc(N(Cc2ccc(C(=O)NN=C3CCN(C)CC3)cc2)S(C)(=O)=O)cc1C	/	13.0	/	/	-4.4	/
COc1ccc(/C(O)=C/C(=O)C(=O)NNC(=O)C(O)(c2ccccc2)c2ccccc2)cc1	-9.67*	13.0	-0.15	-0.208	1.6	1.9
CCOC(=O)c1cnn(CC2CCCCC2)c1N	0.047	10.8	-0.42	-0.795	-0.5	/
CCOC(=O)Nc1nc(-c2ccccc2)c(C(=O)c2ccc(Cl)cc2)s1	-3.99	31.3	-3.4*	-0.287	0.1	14.0
C#CCOCCOCCOCCNc1nc(N2CCN(C(=O)C([C@@H](C)CC)n3cc(C(N)COC(=O)C(F)(F)F)nn3)CC2)nc(N2CCN(C(=O)[C@H](CCC(=O)O)n3cc(C(N)CC(C)C)nn3)CC2)n1 (stereo not given in full)	0.636	/	/	-0.449	/	/
COc1ccc(NC(=O)CCN2CCCC(C)C2)cc1 (stereo not given)	0.46	41.4*	0.3	1.29	/	5.2
COc1ccc(C(C)(C)C)cc1NC(=O)C1CC=CCC1C(=O)O (stereo not given)	0.773	14.9	0.29	-0.206	-1.6	4.2
S=C(Nc1ccccc1)Nc1cc(Cl)ccc1Oc1ccccc1	-2.28	32.9*	0.12	1.05	-1.3	0.6
Cc1nc(-c2ccc(Cl)cc2)sc1C1(C)CC(c2cccc([N+](=O)[O-])c2)=NO1 (stereo not given)	-0.557	/	/	1.07	/	/
COc1ccc(N=Nc2nc3ccc(Br)cc3n2C)cc1	/	9.5	-1.08	/	/	101.2*[fluorescence artefact?]
Oc1ccccc1CN1CCC(C(O)(c2ccccc2)c2ccccc2)CC1	/	16.1	/	/	-0.1	/
CC1(C)CC(=O)C=C(N=CC2=C(O)CC(C)(C)CC2=O)C1	/	51.7*	0.26	-0.0814	1.6	-0.2
O=C(Cc1coc2ccc3ccccc3c12)NCc1ccccc1	-1.32	10.4	-0.63	1.2	-1.8	7.6
Cc1ccc(-c2cn3cccnc3n2)cc1NC(=O)c1ccc(Br)o1	0.298	13.5	-0.29	-0.00311	-0.3	3.6
CN(C)c1ccc(/C=C/C(O)=C2/C(=O)N(C)C3(C)CC2c2ccccc2O3)cc1 (stereo not given)	-6.23*	8.7	/	1.31	0.5	121.1*[fluorescence artefact?]
